According to article PMC7485944 (Clinical and Translational Science, 2020):
“And” between values parts separate entries of the source, which are not always exact repeats. Identical values can stand only once. Like-named read-outs stand apart in the source and are kept apart here.

What was measured:
OATP1B1 [1] = conditions: following a single 600 mg dose; cited from earlier work
OATP2B1 = conditions: cited from earlier work
OATP1B3 [2] = conditions: following a single 600 mg dose; cited from earlier work
[3] = ref Idorsia Pharmaceuticals, data on file; cited from earlier work
[4] = cited from earlier work
platelet inhibition = conditions: single s.c. doses of 8 and 16 mg, postdose; cited from earlier work
[5] = Safety and tolerability evaluation of study treatments in healthy subjects; format: in vivo, human; conditions: for Number of AEs reported: 14 subjects
Summary of the method: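 Randomized, double-blind, two-period crossover in healthy adults with a 7–10 day washout. Each period gave 100 mL saline or 600 mg OATP inhibitor i.v. over 30 min, with bags and lines covered. This was followed by 4 mg test compound s.c. in the thigh under fasting. Monitoring throughout covered AEs, serious AEs, physical exam, vital signs, 12-lead ECG, body weight, clinical chemistry, hematology and coagulation.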

[6] = cited from earlier work; remark: listed apart in the source
OATP1B3 [7] = conditions: in vitro; ref Idorsia Pharmaceuticals, data on file; cited from earlier work
MRP2 = conditions: in vitro; ref Idorsia Pharmaceuticals, data on file; cited from earlier work
OATP1B1 [8] = conditions: in vitro; ref Idorsia Pharmaceuticals, data on file; cited from earlier work
[9] = format: in vivo, human
Summary of the method: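 Same crossover dosing (saline or 600 mg inhibitor i.v. over 30 min, then 4 mg s.c. fasting). Plasma was sampled from 5 min to 36 h post-dose and stored at −25°C. Quantification used validated LC-MS/MS (LLOQ 1.00 ng/mL; linear 1.00–2,000 ng/mL). Noncompartmental analysis: AUC0–t by linear trapezoidal rule; AUC0–∞ adds Ct/λz; CL/F = Dose/AUC0–∞. Treatment effect given as geometric mean ratios with 90% CI.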

[10] = cited from earlier work; remark: listed apart in the source
[11] = 600 mg rifampin i.v. before 4 mg selatogrel s.c.
[12] = Treatment A: placebo + 4 mg selatogrel s.c., n = 13
[13] = Treatment B: 600 mg rifampin i.v. + 4 mg selatogrel s.c., n = 13
[14] = treatment B (rifampin) / A (placebo), n = 13

## CO[C@H]1/C=C/O[C@@]2(C)Oc3c(C)c(O)c4c(O)c(c(/C=N/N5CCN(C)CC5)c(O)c4c3C2=O)NC(=O)/C(C)=C\C=C\[C@H](C)[C@H](O)[C@@H](C)[C@@H](O)[C@@H](C)[C@H](OC(C)=O)[C@@H]1C [rifampin]
OATP1B1 [1]
  Inhibition of OATP1B1: potent inhibitor
OATP2B1
  Inhibition of OATP2B1: not a potent inhibitor
OATP1B3 [2]
  Inhibition of OATP1B3: potent inhibitor

## CCCCOC(=O)N1CCN(C(=O)[C@H](CP(=O)(O)O)NC(=O)c2cc(N3CC[C@H](OC)C3)nc(-c3ccccc3)n2)CC1 [selatogrel, 4‐((R)‐2‐{[6‐((S)‐3‐Methoxypyrrolidin‐1‐yl)‐2‐phenylpyrimidine‐4‐carbonyl]amino}‐ 3‐phosphonopropionyl)piperazine‐1‐carboxylic Acid Butyl Ester]
[3]
  transcellular permeability: 0.2 10^−6 cm/seconds
[4]; dose range 1–32 mg
  Exposure dose proportionality: dose‐proportional exposure
  Safety and tolerability in single-ascending dose study: safe and well‐tolerated
[4]; s.c.
  Time of absorption after s.c. administration: 30 to 45 min
  elimination half-life: 2 to 9 h
Platelet inhibition
  Time to reversal of pharmacodynamic effect: ≤ 24 h
[5]; both treatment periods
  Intensity of AEs: mild
  Serious adverse events or AEs leading to discontinuation: No serious adverse events or AEs leading to study discontinuation
[5]; selatogrel 4 mg s.c. after rifampin or matching placebo
  Overall safety and tolerability: safe and well‐tolerated
[5]; selatogrel 4 mg s.c. with 600 mg rifampin i.v. (treatment B)
  Number of AEs reported: 17
[5]; selatogrel 4 mg s.c. with placebo (treatment A)
  Number of AEs reported: 8
[5]; treatment period A (placebo + selatogrel)
  Number of AEs considered related to study treatment: 1
[6]
  Route of elimination: mainly eliminated unchanged via the biliary route
OATP1B3 [7]
  Substrate of OATP1B3: substrate
MRP2
  Substrate of MRP2: substrate
OATP1B1 [8]
  Substrate of OATP1B1: substrate
[9]; [11]
  Decrease of CL/F with rifampin: ~ 30%
  Decrease of Vd/F with rifampin: ~ 30%
  Increase of AUC0–t with rifampin compared with placebo: 44%
  Increase of AUC0–∞ with rifampin compared with placebo: 43% and ~40%
  Increase of Cmax with rifampin compared with placebo: 19% and ~ 20%
[9]; [12]
  AUC0–t, geometric mean: 273.7 ng·h/mL
  AUC0–∞, geometric mean: 279.8 ng·h/mL
  CL/F, geometric mean: 14.3 L/h
[9]; [13]
  AUC0–t, geometric mean: 392.6 ng·h/mL
  AUC0–∞, geometric mean: 398.7 ng·h/mL
  CL/F, geometric mean: 10.0 L/h
[9]; [14]
  AUC0–t, geometric mean ratio B/A: 1.44
  AUC0–∞, geometric mean ratio B/A: 1.43
  CL/F, geometric mean ratio B/A: 0.70
  Cmax, geometric mean ratio B/A: 1.19
  Vd/F, geometric mean ratio B/A: 0.68
  t 1/2, geometric mean ratio B/A: 0.97
[10]
  Plasma protein binding: highly bound to plasma proteins
